In the EternaBench riboswitch data:

Test system: MS2 coat protein
Assay: apparent Kd, MS2 coat protein; higher = weaker binding; RNA-MaP array; FMN 200 µM where present
Method in brief: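 The apparent Kd is the median of filtered binding-curve fits, one per cluster, to green signal normalised to red-channel RNA signal and control-cluster median Fmax. The clusters were on Illumina sequencing chips, and stalled E. coli RNA polymerase had transcribed the designs on them. Titration used SNAP-549-labelled MS2 coat protein from 0.7 or 1.5 nM, doubling to 3 µM, without and then with constant ligand, in 100 mM Tris-HCl pH 7.5, 80 mM KCl, 4 mM MgCl2, BSA, DTT, yeast tRNA and Tween-20.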

[1] = designed as: ON switch for flavin mononucleotide, no ligand
[2] = ligand present: flavin mononucleotide, designed as: ON switch for flavin mononucleotide
[3] = designed as: OFF switch for flavin mononucleotide, no ligand
[4] = ligand present: flavin mononucleotide, designed as: OFF switch for flavin mononucleotide

Sequence	apparent Kd [1] [nM]	apparent Kd [2] [nM]	apparent Kd [3] [nM]	apparent Kd [4] [nM]
AAAUAAAUGACUCAGGAUAUAUCAUAGAAUACAUGAGGAUCACCCAUGUUUUAAUAACAUGUUUGGUAGAAGGGAGUCAAUAAAU	80.4	29.3		
GCACCAAGAGGAUAUACCGAGGUCAUCUACUUUGCAUAGCGACAUGAGGAUCACCCAUGUAGAAGGUUUGUCGU			95.4	80.6
GCCUGCCGUGGCACGGUAGCACCGGAGGAUAUCCGCGUCGGUCAUGACAUGAGGAUCACCCAUGUGGAGAAGGCUGGUUUGUCC			10.8	21.2
UUGAUUAUACAAGGAUAUCAAUUGUAAUUGAGACUUACAUGAGGAUCACCCAUGUUAAUAUUUUUUGAGAAGGUGUAUUUUCAG	27.2	25.4		
CAAUUUAUGUCAGGAUAUACAAUACAAUGAUUAGUAGAAGGGAUUAAUACAUGAGGAUCACCCAUGUCAUGUGUCAUCGUACCC			28.1	23.3
UAGUAUAAGGGCAUUAAACAUGAGGAUCACCCAUGUACGAUAGAGGAUAUGCAUUUCAGUUUAGAGUAGAAGGUUAGAGAAUAU			39.1	47.4
AAUAUAAAGAGCUGGUACUCAAUAACAUGAGGAUCACCCAUGUAGGAUAUCAGCACGAUAAGUGCUGAGAAGGACAUCCAGCUC			16.6	29.4
GGCAUAAACGAGGAUAUCGUUACGGAAACGUAACGAGAAGGUGUAACAUGAGGAUCACCCAUGUUCCUCAAGCC			30.5	33
AUAGGAUGAGGUGACGUACAUGAGGAUCACCCAUGUUUGACACAGGAUAUCCCGCGACUUGGUUUGGAGAAGGGUGGCAGACAA			164	119
GUGUACAGAGGAUAUACAUAAGCAUGGAAACAUGCAUCUUCACAUGAGGAUCACCCAUGUAGAAGGCUGUACAC			18.1	75.6
UGGGUAAAUGUAGGAUAUCCAUAUUAAUAAUAUGGAGAAGGACAUGAGGAUCACCCAUGUACAGGGAAUUACCCAUUUCCUCUC			80.1	287
GCGAUUUUGUAAGGAUAUACACCAGUUUCAAGUGUAGAAGGUACUUACAUGAGGAUCACCCAUGUAUACUUGGAUAAUAGUCGC	17.4	17.5		
UGUCGGAGCAGAGGAUAUUACAUGAGGAUCACCCAUGUAUGAACCAAUUGCUGGAAACAGCAAUGUAAGAAGGCUGCUCCGACA			5.04	9.44
GCCGGGUAGGCAGGAUAUCCUCGCGCAAACACAUGAGGAUCACCCAUGUACACAAAACGUGAUAUGGAGAAGGGCUGACCCGCA	33.9	5.84		
UCCGCAAGUGAAGGAUAUACGGCUGAAGAGCCAGUAGAAGGUCACAUGAGGAUCACCCAUGUCUACCGCUACGAGAUAUUACAA			19.1	59.5
GCAAUGCCUGACAUGAGGAUCACCCAUGUUAGAUUGUUAUGUCAGGAUAUUGUCUAGAAACUAGACAAGAAGGGAUGCAUUGCU	313	25.1		
GCCAACUUAUGAGGAUAUGGCACCUUAUUGGUGCCAGAAGGCAUGUCAAUUGACAUGAGGAUCACCCAUGUAUUAUAGUUGGCA	700	108		
CCUUUGAAGAUCCUAAAUUUCGACAUGAGGAUCACCCAUGUGCAGGAUAUCGUGCCAGUGAUGUACGAGAAGGGCCGUCUCUGC			160	155
AUGGUGUGAUAGGAUAUUGCUGGGUCAACCUUUUAAGAAGGGUCUACAUGAGGAUCACCCAUGUGGGUGUCCCU			65.3	60.2
ACAUGAGAGUUAGGAUAUCUUGUACCUACAUGUGACAUGAGGAUCACCCAUGUGGUAAGUAUGAGGGAGAAGGAACAGAUAUGU	43.9	33.9		
AAUAACAGAGGAUAUACUAUUUUAUGUGUUUAUUGUUUUGAACAUGAGGAUCACCCAUGUAGAAGGCUGAGUAA			30.2	38
AAGACACAUGAGGAUCACCCAUGUCAAGAGAGACGAGGAUAUCUGAAAAAAAAAAAAAAAGGAGAAGGCGUGAAAA	109	51.1		
CCUUACACCGAGAAGGGCACGUAUUGAAGAGGGUGCCAGGAACAUCACAUGAGGAUCACCCAUGUGCAGGAUAUCGGCAGGAAC			9.78	22.3
UUAUACAUGAGGAUCUCCCAUGACAUGAGGAUCACCCAUGUGCAGGAUAUACGUGUUAUAAUAUAGUAGAAGGGCAGUCUAUAU			36.8	104
AAAAAACAUGAGGAUCACCCAUGUGAGGAUAUCGUGCAGAAAAAAAAAAAAAACUGCACGAGAAGGCACAUGAA			237	460
GCAGCACUUUAAAACAUGAGGAUCACCCAUGUCGAUUGUUAUGAGGAUAUGCAUCGGAUGAAGAUGCAGAAGGCAUUGUGCUGC	7.36	6.23		
CGCUAAGAUGGGUUUAAUGGAGCAUAGGAUAUGCUUGUACAUGAGGAUCACCCAUGUUAUAUUGUGCAGAAGGGUGCAUUUGCG	457	158		
AACCAACAUGAGGAUCACCCAUGUUCUCAGACGUUUAGGUCACAGGAUAUUCGUGCUUGUGGGACGGAGAAGGGUGCCUCGCUG	92.7	125		

Sequence	apparent Kd [1] [nM]	apparent Kd [2] [nM]	apparent Kd [3] [nM]	apparent Kd [4] [nM]
ACAUGAGGAUCACCCAUGUUCACAUAGGAUAUUGAUUAUAUUGGAUAUAGAAUAUUUAUAAUACACAAGAAGGAUGCAAGAUGG	16.4	13.5		
CGCGAUGCGGUUGGCCCUGGGCGAGAGGAUAUGGGCAGCGAGACAUGAGGAUCACCCAUGUUUUCUCAGAAGGCUCGAGCAGGC	181	17.1		
UCACGGGACUAAGGAUAUACAUGAACUAUUAUUGUAGAAGGUAGAAUGUUAGCUUAUACACUAAACAUGAGGAUCACCCAUGUA			36.5	32.8
GAGAAACAUGAGGAUCACCCAUGUGAGGAUAUGCGUACGUUGUCCGUAGGCGACGUGCGCAGAAGGCGCAAAGG			83.9	118
AAGUAGAUCCGAGGAUAUACAAGCCGGAAACGGUACAUGAGGAUCACCCAUGUAGAAGGCGGAUCUACAGGUACUAAAGUACCA			5.53	9.17
GUUUAGUGAGGAUAUGUGGCUUCGAUCGUGCGCGUUCGGCUACAGAAGGCACAUGAGGAUCACCCAUGUUCCUC			445	704
GUAGUGUAUGUAGGAUAUGUGAAGGAAACAUUUACAGAAGGACAUGAGGAUCACCCAUGUAUUACAGUCAGCAAUCUGACUGUU			23.6	41.2
CCGACGUCAGGAUAUCUGAUGUCUAACUUCGGUUAGACAUCAGAGAAGGGACAUGAGGAUCACCCAUGUCGGAG			29	52.8
GUGUAGAUAGGAUAUGCAUGAGUCUAGCGAAGCUAGGCUCUACAUGAGGAUCACCCAUGUAGAAGGGUCUACAC			20.6	17.2
UCUACAUAGAUUCAUCAAUACAGUAAGGAUAUGAGAUACAUGAGGAUCACCCAUGUGCAUGUGAAUUAGAAGGUACAAUUAACU			15.7	12.8
GUGGUCAGACAUGAGGAUCACCCAUGUGGAAUAAAUAACAGACAGGAUAUGUAAUAUAGGAUAUAACAGAAGGGUCGAUUGGUG	89	77.9		
GGAUUACAUGAGGAUCACCCAUGUGAGGAUAUCGAUGUCCUGUCUUUCGUGCGGGACUCGAGAAGGCACUUGGA			45.2	141
UGACCCUGGAAGAGUGUUUAGACAUGAGGAUCACCCAUGUCUGAGGAUAUGCGGCAUCAAUAACAGCAGAAGGCAGACUUGGGU			239	32.7
CAGAAGUCAGGAUAUGCAUGGCGGGACUUGCGUCGUGGCGUGCAGAAGGGACAUGAGGAUCACCCAUGUAAAGC			50.9	51.2
AUAAUUUUAUAUUUAUUUUUAUUCAGAAGGCAUAACAUGAGGAUCACCCAUGUAAAUUAAUGUUAUGAGGAUAUGAUUUGGUUA			26.2	123
GUACUGAAGCUUUGCUUUAGUCGUACAUGAGGAUCACCCAUGUAGGAUAUGGUAAGCUUUGCUUACUAGAAGGAUAGAGUGAUC			119	50.2
CGUCUAUGCUAGAAGGCAUGAAACAUGAGGAUCACCCAUGUCAAAGACAUGAGGAUAUAGCAUAGACGAAAAGUGCGAAAGCAC	4.43	3.26		
CGUUGGUCAGGAUAUGGUGGGCUGGUCGCGCGGCCGGGUGGCUAGAAGGGACAUGAGGAUCACCCAUGUACGGC			21.5	40.5
AGCUGUGGCCGAGGAUAUCACGAACCAUGGAAAACCAUGGAACUCAAACAUGAGGAUCACCCAUGUGAGAAGGCGGUCUCAGCA			21.1	15.9
GCACCUCUAUUUGAACCGAUACGAACAUGAGGAUCACCCAUGUAGGAUAUGCUAAAAGUUGUGUUGCAGAAGGACAUUUAGUGC			10.7	10.5
AAGCGAGGGACAGGAUAUGCGGCAAAACUUUCCGCAGAAGGGUCGACAUGAGGAUCACCCAUGUCCUUACGCUCCAAGUAGAGG	189	277		
ACAUACAUUCGAGGAUAUCGGUGAUUUAUUUUACGAGAAGGCGAUUUAAGAUUUAUUAUUUUAGACAUGAGGAUCACCCAUGUA	27.7	24.5		
UGUGUGUGACAGGAUAUGCUGGUUAUGAGACGGGUAGAAGGGUCUACAUGAGGAUCACCCAUGUGGCCGGUUGG			19	21.2
UGUUGUAUUACAGGAUAUCUAGUAUUAUUAUUUAGAGAAGGGUAUUCACAUGAGGAUCACCCAUGUAUAUACGAGGAAGUUGUG	38.2	40.1		
UUAUGAUUAAGAGGAUAUAUACAACAUGAGGAUCACCCAUGUACCCAUGUAGUAGAAGGCUUAUUUUUAUAUAAUAAUAUAAUU	143	47.6		
GGAUCCAACACAGGAUAUGCUGGACCUUGUCCAGCAGAAGGGUGAAGAACAUGAGGAUCACCCAUGUGGAUCCAUAUAUUUAAU	240	14.6		
CCGCAUAAGCAGGAUAUCGUAUCGGAAACGAUACGAGAAGGGUUAACAUGAGGAUCACCCAUGUUCCUUAACGG			17.9	18.2
